Assay results: paper PMC5814546 (Clinical Pharmacokinetics, 2017)
Entries after “also recorded” stand apart in the source; their conditions may differ.

Assays:
[1] = Safety and tolerability, tablet single ascending dose study; format: in vivo, human
[2] = Summary of clinical safety and tolerability in phase I SAD and MAD studies; format: in vivo, human
Summary of the method: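 Healthy volunteers received oral ALZ-801 as capsule or tablet, fasted or fed, in single and multiple-dose placebo-controlled studies. AEs were logged from first dose to discharge and at a follow-up call, then coded with MedDRA v18.1. QTc and safety laboratory tests were monitored against withdrawal criteria. Summaries are given as cases or cases (%).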

[3] = Bridging clinical dose analysis and projection of brain drug exposure; set-up: species or system human; details: for projected plasma tramiprosate AUC12: oral ALZ-801 265 mg twice daily, steady state
Summary of the method: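 Projected from human plasma tramiprosate AUC after oral tablet: linear regression of steady-state dose vs AUC for 205 and 342 mg fed, with accumulation factor from Study 2 day 7/day 1 and modelled Study 3 data. Benchmark was the plasma AUC12 of the earlier 150 mg twice-daily tramiprosate trial. Brain exposure scaled by rodent brain/plasma ratio (14C-tramiprosate, single and steady-state).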

[4] = tested on: brain amyloid plaque load; details: chronic oral treatment, TgCRND8 mice; cited from earlier work
Aβ oligomers = details: 1000-fold excess of tramiprosate, IMS-MS; cited from earlier work
[5] = Regimen A: 171 mg tablet, fasted, n = 10
[6] = Regimen B: 205 mg tablet, fasted, n = 11
[7] = Regimen C: 205 mg tablet, fed, n = 12

CC(C)[C@H](N)C(=O)NCCCS(=O)(=O)O [ALZ-801, 3-(L-valyl) amino-1-propanesulfonic acid]
Chills [1, 5]: 0
Flatulence [1, 5]: 0
Flushing [1, 5]: 0
Gastrointestinal disorders [1, 5]: 4
General disorders and administration site conditions [1, 5]: 0
Headache [1, 5]: 0
Nausea [1, 5]: 4
Nervous system disorders [1, 5]: 0
Somnolence [1, 5]: 0
Subjects reporting AEs [1, 5]: 4
Vascular disorders [1, 5]: 0
Vomiting [1, 5]: 1
Chills [1, 6]: 0
Flatulence [1, 6]: 0
Flushing [1, 6]: 0
Gastrointestinal disorders [1, 6]: 4
General disorders and administration site conditions [1, 6]: 0
Headache [1, 6]: 0
Nausea [1, 6]: 4
Nervous system disorders [1, 6]: 0
Somnolence [1, 6]: 0
Subjects reporting AEs [1, 6]: 4
Vascular disorders [1, 6]: 0
Vomiting [1, 6]: 1
Chills [1, 7]: 0
Flatulence [1, 7]: 0
Flushing [1, 7]: 0
Gastrointestinal disorders [1, 7]: 0
General disorders and administration site conditions [1, 7]: 0
Headache [1, 7]: 0
Nausea [1, 7]: 0
Nervous system disorders [1, 7]: 0
Somnolence [1, 7]: 0
Subjects reporting AEs [1, 7]: 0
Vascular disorders [1, 7]: 0
Vomiting [1, 7]: 0
Subjects reporting AEs ([1]; Regimen D: 342 mg (2 × 171 mg tablets), fed, n = 12): 3
Chills ([1]; Regimen D: 342 mg, fed, n = 12): 0
Flatulence ([1]; Regimen D: 342 mg, fed, n = 12): 0
Flushing ([1]; Regimen D: 342 mg, fed, n = 12): 0
Gastrointestinal disorders ([1]; Regimen D: 342 mg, fed, n = 12): 3
General disorders and administration site conditions ([1]; Regimen D: 342 mg, fed, n = 12): 0
Headache ([1]; Regimen D: 342 mg, fed, n = 12): 0
Nausea ([1]; Regimen D: 342 mg, fed, n = 12): 3
Nervous system disorders ([1]; Regimen D: 342 mg, fed, n = 12): 0
Somnolence ([1]; Regimen D: 342 mg, fed, n = 12): 0
Vascular disorders ([1]; Regimen D: 342 mg, fed, n = 12): 0
Vomiting ([1]; Regimen D: 342 mg, fed, n = 12): 0
onset of nausea ([1]; following fasted dosing): 0.5 to 1 h
onset of nausea ([1]; following fed dosing): 1.5 to 2.5 h
tolerability ([1]; tablet SAD study (Study 3)): well tolerated
tolerability ([2]; oral, capsule or tablet, healthy volunteers): well tolerated
dose-limiting toxicity or maximum tolerated dose ([2]; over 2 weeks of dosing at doses up to 342 mg twice daily): no dose-limiting toxicity or maximum tolerated dose (MTD) was observed; also recorded: no dose-limiting toxicity was observed

NCCCS(=O)(=O)O [tramiprosate, 3-amino-1-propanesulfonic acid]
projected plasma tramiprosate AUC12 ([3]; fasted): approximately 4844 ng/mL h
projected plasma tramiprosate AUC12 ([3]; fasted and fed combined): ~4502 ng·h/mL
projected plasma tramiprosate AUC12 ([3]; fed): ~4360 ng·h/mL
Projected brain average concentration (C ss,av) ([3]; projected steady state, ALZ-801 tablet 265 mg twice daily, humans, 14C method): approximately 550 nM
brain:plasma ratio (brain penetration), steady state ([3]; rodent, 14C method, projected after steady-state dosing): ~ 40%
reduction in brain amyloid plaque load [4]: ~ 30%
formation of Aβ oligomers (Aβ oligomers): completely abrogated
